According to ChEMBL document CHEMBL1687796, “Synthesis and spectrum of the neoglycoside ACHN-490” (2010):
Values after ≈ are worked out from the molar mass of the structure shown.

Legend:
Assay type in all cases: functional
Acinetobacter sp. = experiment: Antibacterial activity against Acinetobacter spp. by broth microdilution method
Outline: (§1)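 MICs were determined by CLSI broth microdilution against clinical isolate panels that included aminoglycoside-resistant isolates. […] MIC90 was derived per group and not calculated when n was <10. Imipenem, ceftobiprole, ciprofloxacin and tigecycline MICs were also determined for the resistant isolates.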

Enterobacter sp. = experiment: Antibacterial activity against Enterobacter spp. by broth microdilution method; outline: as §1
[1] = Antibacterial activity against indole positive Proteae by broth microdilution method; outline: as §1
Pseudomonas aeruginosa = experiment: Antibacterial activity against Pseudomonas aeruginosa by broth microdilution method; outline: as §1
Serratia sp. = experiment: Antibacterial activity against Serratia spp. by broth microdilution method; conditions: Serratia sp. (in: enterobacteria); outline: as §1
Proteus mirabilis = experiment: Antibacterial activity against Proteus mirabilis by broth microdilution method; outline: as §1
Citrobacter = experiment: Antibacterial activity against Citrobacter spp. by broth microdilution method; outline: as §1
Escherichia coli = experiment: Antibacterial activity against Escherichia coli by broth microdilution method; outline: as §1
Klebsiella sp. = experiment: Antibacterial activity against Klebsiella spp. by broth microdilution method; outline: as §1
Staphylococcus sp. = experiment: Antibacterial activity against Staphylococcus spp. by broth microdilution method; outline: as §1

| Compound | MIC50 (Acinetobacter sp.) [µg/mL] | MIC90 (Acinetobacter sp.) [µg/mL] | MIC50 (Enterobacter sp.) [µg/mL] | MIC90 (Enterobacter sp.) [µg/mL] | MIC50 [1] [µg/mL] | MIC50 (Pseudomonas aeruginosa) [µg/mL] | MIC90 (Pseudomonas aeruginosa) [µg/mL] | MIC50 (Serratia sp.) [µg/mL] | MIC50 (Proteus mirabilis) [µg/mL] | MIC90 (Proteus mirabilis) [µg/mL] | MIC50 (Citrobacter) [µg/mL] | MIC50 (Escherichia coli) [µg/mL] | MIC90 (Escherichia coli) [µg/mL] | MIC50 (Klebsiella sp.) [µg/mL] | MIC90 (Klebsiella sp.) [µg/mL] | MIC50 (Staphylococcus sp.) [µg/mL] | MIC90 (Staphylococcus sp.) [µg/mL] |
| --- | --- | --- | --- | --- | --- | --- | --- | --- | --- | --- | --- | --- | --- | --- | --- | --- | --- |
| Nc1nc(/C(=N/O)C(=O)N[C@@H]2C(=O)N3C(C(=O)O)=C(/C=C4\CCN([C@@H]5CCNC5)C4=O)CS[C@H]23)ns1 [CEFTOBIPROLE] | > 32 | > 32 | > 32 | > 32 | > 32 | 16 (≈ 29.9 µM) | > 32 | > 32 | 0.125 (≈ 0.234 µM) | > 32 | 1 (≈ 1.87 µM) | > 32 | > 32 | > 32 | > 32 | – | – |
| O=C(O)c1cn(C2CC2)c2cc(N3CCNCC3)c(F)cc2c1=O [CIPROFLOXACIN] | > 16 | > 16 | 1 (≈ 3.02 µM) | > 16 | 16 (≈ 48.3 µM) | 8 (≈ 24.1 µM) | > 16 | 4 (≈ 12.1 µM) | 2 (≈ 6.04 µM) | > 16 | 8 (≈ 24.1 µM) | > 16 | > 16 | 16 (≈ 48.3 µM) | > 16 | 16 (≈ 48.3 µM) | > 16 |
| C[C@@H](O)[C@H]1C(=O)N2C(C(=O)O)=C(SCCNC=N)C[C@H]12 [IMIPENEM ANHYDROUS] | 2 (≈ 6.68 µM) | > 16 | 1 (≈ 3.34 µM) | 4 (≈ 13.4 µM) | 1 (≈ 3.34 µM) | 4 (≈ 13.4 µM) | 16 (≈ 53.4 µM) | 1 (≈ 3.34 µM) | 4 (≈ 13.4 µM) | 8 (≈ 26.7 µM) | 0.5 (≈ 1.67 µM) | 0.125 (≈ 0.418 µM) | 0.25 (≈ 0.835 µM) | 0.25 (≈ 0.835 µM) | > 16 | – | – |
